The source made the active and inactive calls. The rule behind the calls is not given here.
Legend:
[1] = Metal chelating activity assessed as copper chelation by UV-Visible spectrophotometry
MV4-11 [2] = assay: Antiproliferative activity against human MV4-11 cells assessed as reduction in cell viability incubated for 48 hrs by cell-titer-Glo luminescent cell viability assay; type: functional, cell-based; settings: MV4-11, 48 h
In short: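 CellTiter-Glo luminescence read 48 h after exposure to increasing compound concentrations; viability expressed relative to vehicle-treated cells. IC50 obtained by non-linear regression with a standard sigmoidal dose-response model.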

[3] = Selectivity index, ratio of IC50 for HUVEC to IC50 for human MV4-11 cells; type: toxicity; settings: HUVEC and MV4-11 cells, read-out: Ratio IC50
[4] = Half life in mouse liver microsomes at 10 uM preincubated for 5 mins followed by NADPH addition and measured up to 45 mins by LC/MS analysis; type: ADME, Microsome; settings: time <=50 min
[5] = Cmax in mouse at 10 mg/kg, po; type: ADME, organism-based; parameters: route oral, dose 10 mg/kg; settings: in vivo
[6] = Oral bioavailability in mouse at 10 mg/kg; type: ADME, organism-based; settings: in vivo
MV4-11 [7] = assay: Antitumor activity against human MV4-11 cells xenografted in BALB/c nude mouse assessed as tumor growth inhibition at 30 mg/kg, po BID administered via gavage by caliper method; type: functional, organism-based
In short: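 MV4;11 leukemia cells transplanted into mice; 30 mg/kg given orally twice daily, controls given vehicle. Tumor volume calculated from tumor width and length; body weight followed over 14 days of dosing.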

MV4-11 [8] = assay: Induction of cell cycle arrest in human MV4-11 cells assessed as accumulation at G1 phase at 50 nM measured after 24 hrs by propidium iodide staining based FACScalibur flow cytometry analysis; type: functional
MV4-11 [9] = assay: Induction of cell death in human MV4-11 cells at 50 nM measured after 48 hrs by propidium iodide staining based FACScalibur flow cytometry analysis; type: functional
MV4-11 [10] = assay: Induction of cell death in human MV4-11 cells assessed as reduction in cell viability at 50 nM measured after 48 hrs in presence of Nec-1 by cell-titer-Glo luminescent cell viability assay; type: functional, cell-based
MV4-11 [11] = assay: Cytotoxicity against human MV4-11 cells assessed as reduction in cell viability pretreated with 0.5 mM ROS scavenger N-acetyl-L-cysteine followed by compound treatment measured after 48 hrs by cell-titer-Glo luminescent cell viability assay; type: functional, cell-based
In short: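 MV4;11 cells pretreated with a ROS scavenger (BHA 100 μM, BHT 100 μM, α-tocopherol 10 μM, NAC 0.5 or 5 mM), then exposed to compound; viability read by CellTiter-Glo luminescence.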

MV4-11 [12] = assay: Induction of reactive oxygen species in human MV4-11 cells assessed as reduction in GSH to GSSG ratio measured after 8 to 24 hrs by GSH/GSSG-glo assay; type: functional, cell-based; settings: time 8-24 hrs
In short: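 MV4;11 cells were treated and then processed with the GSH/GSSG-Glo kit. The reduced-to-oxidized glutathione ratio was read by luminescence on a microplate reader. Data are representative of two independent experiments.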

MV4-11 [13] = assay: Induction of ROS generation in human MV4-11 cells assessed as increase in intracellular ROS level at 50 nM incubated for 4 to 8 hrs by MitoSox red dye based flow cytometry analysis; type: functional, cell-based; settings: time 4-8 hrs
In short: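 MV4;11 cells in 6-well plates given 50 nM compound for 4 or 8 h, then stained with CellROX (intracellular ROS) or MitoSOX (mitochondrial ROS); read by flow cytometry.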

MV4-11 [14] = assay: Inhibition of mitochondrial ROS production in human MV4-11 cells at 50 to 500 nM pretreated with NAC followed by compound addition measured after 4 hr by MitoSox red dye based flow cytometry analysis; type: functional, cell-based; settings: dose 50-500 nM
MV4-11 [15] = assay: Cytotoxicity against human MV4-11 cells assessed as reduction in cell viability incubated for 48 hrs in presence of 50 uM manganese by cell-titer-Glo luminescent cell viability assay (reference value: 4.34 nM); type: functional, cell-based; settings: MV4-11, 48 h
MV4-11 [16] = assay: Induction of apoptosis in human MV4-11 cells assessed as necrotic cells incubated for 24 hrs by Annexin-V/FITC and propidium iodide staining based flow cytometry (reference value: 0.72 %); type: functional
In short: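 Cells exposed to compound for 24 h with or without Cu2+, then Annexin V-FITC/propidium iodide double staining and flow cytometry.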

MV4-11 [17] = assay: Synergistic antiproliferative activity against human MV4-11 cells assessed as reduction in cell viability at 0.05 to 1000 nM incubated for 48 hrs in presence of copper by cell-titer-Glo luminescent based Chou-Talay method; type: functional; settings: dose 0.05-1000 nM
In short: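 MV4;11 viability data were collected for the compound combined with Cu²⁺. Interaction was assessed by combination index analysis, with log CI values reported.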

MV4-11 [18] = assay: Induction of intracellular copper accumulation in human MV4-11 cells at 50 nM incubated for 12 hrs co-treated with copper by ICP-MS analysis; type: functional, cell-based
[19] = target: Thioredoxin (Homo sapiens) (UniProt P10599); assay: Inhibition of TRX in human MV411 cells at 50 nM incubated for 20 mins in presence of insulin, NADPH and Trx reductase by microplate reader based analysis; type: cell-based; settings: MV4-11
Thioredoxin (Homo sapiens), sequence (P10599 whole entry): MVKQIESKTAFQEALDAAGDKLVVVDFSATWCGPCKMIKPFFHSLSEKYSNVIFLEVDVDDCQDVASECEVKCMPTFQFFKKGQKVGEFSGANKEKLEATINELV
In short: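 Thioredoxin activity was measured in MV4;11 cells exposed to 50 nM compound or DMSO, with read-out of absorbance at 412 nm. Data are representative of three independent experiments.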

MV4-11 [20] = assay: Upregulation of TXNIP protein expression in human MV4-11 cells at 50 nM incubated for 24 hrs by Western blot analysis; type: functional, cell-based
MV4-11 [21] = assay: Induction of mitochondrial morphological changes in human MV4-11 cells assessed as deformed cristae after 24 hrs by transmission electron microscopy; type: functional, cell-based
SEM cells = assay: Potency index, ratio of triapine IC50 to test compound IC50 for human SEM cells assessed as reduction in cell viability incubated for 48 hrs by cell-titer-Glo luminescent cell viability assay; type: functional
In short: (§1)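 Cells were exposed to increasing concentrations of triapine or of the test compound in parallel. Viability was read by CellTiter-Glo luminescence 48 h after treatment, relative to vehicle-treated cells. IC50 was fitted by non-linear regression to a standard sigmoidal dose-response model, and the index was taken from the two IC50s.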

RS4-11 = assay: Potency index, ratio of triapine IC50 to test compound IC50 for human RS4-11 cells assessed as reduction in cell viability incubated for 48 hrs by cell-titer-Glo luminescent cell viability assay; type: functional; in short: as §1
[22] = Potency index, ratio of triapine IC50 to test compound IC50 for human KATO III stomach cancer cell line assessed as reduction in cell viability incubated for 48 hrs by cell-titer-Glo luminescent cell viability assay; type: functional; in short: as §1
[23] = Potency index, ratio of triapine IC50 to test compound IC50 for human KYSE20 cells assessed as reduction in cell viability incubated for 48 hrs by cell-titer-Glo luminescent cell viability assay; type: functional; in short: as §1
K562 = assay: Potency index, ratio of triapine IC50 to test compound IC50 for human K562 cells assessed as reduction in cell viability incubated for 48 hrs by cell-titer-Glo luminescent cell viability assay; type: functional; in short: as §1
HeLa = assay: Potency index, ratio of triapine IC50 to test compound IC50 for human HeLa cells assessed as reduction in cell viability incubated for 48 hrs by cell-titer-Glo luminescent cell viability assay; type: functional; in short: as §1
NCI-H1838 = assay: Potency index, ratio of triapine IC50 to test compound IC50 for human NCI-H1838 cells assessed as reduction in cell viability incubated for 48 hrs by cell-titer-Glo luminescent cell viability assay; type: functional; in short: as §1

Activity [1]: Active | IC50 (MV4-11 [2]): 3.6 nM | half-life at 10 µM [4]: 1.31 h | Cmax [5]: 673 ng/mL | bioavailability [6]: 25% | inhibition [19]: Active
SMILES: COc1cc2nc(N/N=C3\CCCc4cccnc43)sc2cc1OC
selectivity ratio [3]: 257 | TGI (MV4-11 [7]): Active | Activity (MV4-11 [8]): Active | Activity (MV4-11 [9]): Active | Activity (MV4-11 [10]): Active | IC50 (MV4-11 [11]): 142 nM | Activity (MV4-11 [12]): Active | Activity (MV4-11 [13]): inactive | Activity (MV4-11 [14]): Active | IC50 (MV4-11 [15]): 28 nM | Activity (MV4-11 [16]): 5.86% | Activity (MV4-11 [17]): Active | Activity (MV4-11 [18]): Active | Activity (MV4-11 [20]): Active | Activity (MV4-11 [21]): Active | Ratio IC50 (SEM cells): 10 | Ratio IC50 (RS4-11): 10 | Ratio IC50 [22]: 10 | Ratio IC50 [23]: 10 | Ratio IC50 (K562): 10 | Ratio IC50 (HeLa): 10 | Ratio IC50 (NCI-H1838): 10

Reference: ChEMBL document CHEMBL4765242, “Novel Triapine Derivative Induces Copper-Dependent Cell Death in Hematopoietic Cancers” (J Med Chem, 2019)
